Screens: PubChem, several laboratories
Rows were chosen to be rich in hits. Some 2.5% of all compounds tested hit in one or more screens of this group.
ABHD5 PLIN5 PPI: inhibitors of human ABHD5-perilipin-5 interaction | Q00G26+Q8WTS1 | Split G. princeps luciferase complementation, luminescence, 4 h | inhibition, % at 4 µM | hit rate 0.78% among 360,000;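 active = inhibition above the mean inhibition across every tested compound plus 3 SD, cut at about 22% in these data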
Arrestin-AP2 inh: inhibitors of human beta-arrestin and AP2 interaction. hit rate 0.31% among 340,000. inhibition, % at 10 µM. FITC-arrestin peptide / GST-AP2 beads, flow cytometry; AP2 beta2 appendage carries R879A mutation;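 active = inhibition above a set limit, near 3 SD of compounds lacking own fluorescence, cut at about 54% in these data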
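System: GST-AP2 R879A glutathione beads; medium: PBS, Tween 20 0.05%, BSA 0.1%; reagent: fluorescein-tagged arrestin peptide at 50 nM final; schedule: pre-incubation 12 min, peptide binding 1 h, room temperature; detection: flow cytometry, FL1 (488/535 nm); read-out: inhibition as reduced fluorescein signal on beads, percent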
Rin1 Abl inh: inhibitors of human Rin1-Abl protein interaction; inhibition, % at 7.35 µM; P00519+Q13671; hit rate 0.4% among 360,000; TR-FRET Rin1/Abl binding, biochemical; in the data active = inhibition above about 5%, passing the limit was not always enough
B2AR ag: agonists of human beta-2 adrenergic receptor inducing internalization; Am2.2-beta2AR cells, FAP receptor internalization, flow cytometry; hit rate 0.43% among 340,000; response, % (concentration not given with the values); AID 504454;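 active = response above a set limit, near 3 SD of response in nonfluorescent compounds, cut at about 42% in these data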
UHRF1 binding: UHRF1 methyl-DNA binding inhibition. inhibition, % at 4.4 µM. hit rate 0.75% among 370,000. UHRF1 binding to methylated oligo, TR-FRET; in the data active = inhibition above about 21%;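 also: UHRF1 SRA domain binding a hemimethylated CpG hairpin DNA probe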
MBD2 inh: blocks human MBD2 binding to methylated DNA | Q9UBB5 | TR-FRET, MBD2 binding to methylated oligonucleotide | inhibition, % at 4.4 µM | hit rate 0.31% among 370,000; in the data active = inhibition above about 13%
Target sequence (Q9UBB5 whole entry, looked up): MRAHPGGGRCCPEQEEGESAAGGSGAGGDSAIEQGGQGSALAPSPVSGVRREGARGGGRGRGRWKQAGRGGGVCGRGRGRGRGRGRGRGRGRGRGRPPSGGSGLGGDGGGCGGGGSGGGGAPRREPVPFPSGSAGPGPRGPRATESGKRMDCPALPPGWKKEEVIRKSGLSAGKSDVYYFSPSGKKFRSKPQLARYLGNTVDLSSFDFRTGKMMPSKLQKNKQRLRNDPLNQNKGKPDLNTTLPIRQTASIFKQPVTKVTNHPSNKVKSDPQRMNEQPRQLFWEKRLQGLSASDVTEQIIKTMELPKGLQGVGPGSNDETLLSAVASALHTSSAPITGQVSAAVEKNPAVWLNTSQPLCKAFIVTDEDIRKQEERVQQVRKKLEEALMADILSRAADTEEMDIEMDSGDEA
A number is an active result; . = inactive; / = not tested or not shown.

SMILES	ABHD5 PLIN5 PPI	Arrestin-AP2 inh	Rin1 Abl inh	B2AR ag	UHRF1 binding	MBD2 inh
CC(C)(C)OC(=O)N1CCC(CNC(=O)c2ccc(F)cc2F)CC1	.	.	.	.	23	.
CCCCc1ccc(NC(=S)Nc2ccc(Nc3ccc(OC)cc3)cc2)cc1	.	.	.	56	.	.
C=C(C)CCC1(C)NC(=O)N(c2ccccc2)N1 (centres undefined)	.	.	.	.	.	.
N#Cc1c(NC(=O)/C=C/c2ccco2)sc2c1CCCC2	.	/	.	.	.	.
CC(C)(C)N1Cc2nnn(CC3CCCCC3)c2-c2ccccc2S1(=O)=O	/	/	/	/	.	.
S=c1[nH]nc(-c2ccco2)n1/N=C/C=C/c1ccco1	.	.	.	.	26	.
O=S(=O)(c1ccccc1)c1nc(-c2ccccc2Cl)oc1NCCCN1CCOCC1	.	.	.	.	40	.
Cc1ccc(CNC(=O)C2CC(=O)N(C3CCCCCC3)C2)cc1 (centres undefined)	.	.	.	.	37	.
Cc1ccc(NC(=O)c2ncn(CCCNCCCN(C)C)n2)cc1C	.	.	.	.	.	.
CCN(CC)C(=O)[C@H]1C[C@H](CC(=O)NCCc2ccccn2)C(=O)N2CCc3c([nH]c4cc(CCC(=O)N(C)C)ccc34)[C@]12C	.	.	.	.	21	.
O=C1c2cc(CO)cc(O)c2C(=O)c2c(O[C@@H]3OC(CO)[C@@H](O)[C@@H](O)[C@@H]3O)cccc21 (some centres undefined)	.	.	.	.	.	.
CCCNS(=O)(=O)c1ccc(OCC(=O)Nc2ccc3c(c2)OCCO3)cc1	.	.	.	.	24	.
Cc1ccc(NS(=O)(=O)c2ccc3c(c2)NC(=O)CCS3)c(Br)c1	.	.	.	.	29.1	.
O=C(N/N=C1\CCCc2c1[nH]c1ccc(Cl)cc21)c1ccncc1	.	.	.	45	.	.
COc1ccccc1CNC(=O)/C=C/c1ccc(Br)o1	.	.	.	70.8	.	.
COc1ccc(/C=C/C(=O)c2ccc([N+](=O)[O-])o2)cc1	.	.	.	59	.	.
O=C(NC1CCCCN(Cc2cccc(Cl)c2)C1=O)c1ccc(COc2ccccc2)cc1 (centres undefined)	/	/	/	/	.	.
Cc1ccc(N(C(=O)c2snc(C(N)=O)c2N)C(C(=O)NC2CCCC2)c2ccc(C)o2)cc1 (centres undefined)	.	.	.	.	.	.
CC(C)OCCCn1c(=NC(=O)c2cccs2)c(C#N)cc2c(=O)n3ccccc3nc21	.	.	.	.	30.2	.
COc1ccccc1NC(=O)CSc1nnc(CCC(=O)Nc2ccccc2F)n1C	.	.	.	.	21	.
COC(=O)[C@H](C(C)C)N1Cc2nnn(Cc3ccccc3)c2-c2cc(F)ccc2S1(=O)=O	/	/	/	/	.	.
O=C1C2C3C=CC(CO)(O3)C2C(=O)N1c1ccccc1-c1ccccc1 (centres undefined)	45	.	.	55	/	/
OCCN1CCN(CC(O)COc2ccc(Cl)cc2)CC1 (centres undefined)	.	.	.	.	.	.
[O-]/C(=C(\C(=S)Nc1cccc2ccccc12)[n+]1ccccc1)c1ccc(OC(F)F)cc1	.	.	.	.	29.5	.
CN(C(=O)c1cccc(NC(=O)Cc2cccc(NC(=O)C3CCN(C(=O)C4CCCC4)CC3)c2)c1)C1CC1	.	.	.	.	.	.
SMILES	ABHD5 PLIN5 PPI	Arrestin-AP2 inh	Rin1 Abl inh	B2AR ag	UHRF1 binding	MBD2 inh
C#CCN(C(=O)CC1C(=O)NCCN1C/C=C/c1ccccc1)C1CCCCC1 (centres undefined)	.	.	.	.	44	.
CCCCc1c(-c2ccccc2OC)ncn1Cc1ccc(C(C)(C)C)cc1	/	/	/	/	27.6	.
CCCC(=O)N1CCC[C@]2(CC[C@@H](CCC(=O)N(CC)CC)O2)C1	/	/	/	/	.	.
Cc1ccc(NC(=O)/C(=C/c2ccncc2)NC(=O)c2ccccc2)cc1	.	.	.	.	.	.
Cc1cccc(N2NC(=O)/C(=C/c3ccc(-c4ccc(Cl)c(C(=O)O)c4)o3)C2=O)c1	.	.	.	.	31	.
O=C1C2C3C=CC(CNS(=O)(=O)c4ccccc4)(O3)C2C(=O)N1c1ccc(Cl)cc1 (centres undefined)	.	.	.	.	.	.
COc1ccc(Cn2c(NC(=O)c3ccccc3)nc(Cc3ccccc3)c2-c2ccccc2)c(OC)c1	/	/	/	/	.	.
C/C(Cn1cnc([N+](=O)[O-])n1)=N/NC(=O)COc1ccccc1Cl	.	.	.	.	24.4	.
O=C1/C(=C/c2ccco2)SC(=S)N1CC1CCCO1 (centres undefined)	.	.	.	.	28.8	.
O=C(Nc1ccc(-c2noc(-c3ccccc3F)n2)cc1)c1cccs1	.	.	.	.	.	.
c1ccc(Cn2c(SCC3CCC3)nnc2-c2cccnc2)cc1	/	/	/	/	.	.
COc1cccc(NC(=O)c2cccc(C)c2[N+](=O)[O-])c1	.	.	.	.	62.5	.
N#Cc1cccc(NC(=O)O[C@@H]2CC[C@@]34CCCN3C(=O)CCC[C@H]4C2)c1	/	/	/	/	.	.
CC(COc1cccc(Cl)c1)CN1CCC(C(O)(c2ccccc2)c2ccccc2)CC1 (centres undefined)	/	/	/	/	.	.
